Screening data: PubChem BioAssay, The Scripps Research Institute Molecular Screening Center
An excerpt weighted towards active compounds, which were near 1.2% of everything screened.
NS3 helicase inh: inhibitors of Hepatitis C virus NS3 helicase | NS3 helicase DNA unwinding, Cy5 molecular beacon fluorescence | inhibition, % at 10.9 µM | actives 0.56% (n = 290,000);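 active = inhibition above the mean of all tested compounds plus 3 SD, set per campaign, cut at about 35% in these data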
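Control set: DMSO versus 110 µM thioflavine S; Material: NS3 helicase fragment of HCV; Measured by: Cy5 fluorescence at 0 and 60 min, beacon hairpin quenching; Read-out basis: percent inhibition from t60/t0 fluorescence ratio; Times: reaction time 60 min, 25 °C; Repeats: single replicate; Compound dosing: single dose, 10.9 µM nominal final, DMSO 0.8% final.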
ZTA DNA inh: blocks Epstein-Barr virus ZTA, an EBNA-1 counter-screen; P03206; ZTA-DNA binding, fluorescence polarization; inhibition, % at 11 µM; actives 0.15% (n = 320,000); in the data active = inhibition above about 33%
Target sequence (P03206 whole entry, looked up): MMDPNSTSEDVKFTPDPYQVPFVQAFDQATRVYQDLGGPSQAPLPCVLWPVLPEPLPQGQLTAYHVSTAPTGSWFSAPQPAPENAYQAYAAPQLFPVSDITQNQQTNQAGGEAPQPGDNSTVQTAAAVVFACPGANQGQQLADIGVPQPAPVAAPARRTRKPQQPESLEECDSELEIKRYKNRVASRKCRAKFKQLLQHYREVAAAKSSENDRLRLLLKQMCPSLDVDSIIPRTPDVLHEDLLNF
HCV core dimer: HCV core protein dimerization inhibition; TR-FRET GST/Flag-core106 dimerization, 1536-well; actives 0.33% (n = 300,000); inhibition, % at 5 µM; AID 1899;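 active = inhibition above the mean of all tested compounds plus 3 SD, set per screening campaign, cut at about 45% in these data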
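Test system: GST/Flag-tagged HCV core106 proteins; Medium: KF-containing HEPES buffer, pH 7.45, DTT, CHAPS, BSA; Times: compound-protein-antibody incubation 4 h at 22.5 °C; Detection: TR-FRET 671 and 617 nm emission; Benchmarks: wells lacking GST-core106 and wells with excess unlabelled core106.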
EBNA-1 inhibitor: blocks EBNA-1 binding to DNA; actives 0.34% (n = 300,000); inhibition, % at 14.8 µM; EBNA-1 DNA binding, fluorescence polarization; in the data active = inhibition above about 28%
ZTA inh confirm: confirmation of Epstein-Barr virus ZTA DNA binding inhibitors. inhibition, % at 11.1 µM. Zta-ZRE DNA binding, fluorescence polarization. shares compounds with ZTA DNA inh. actives 30% (n = 320). AID 2361;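 active = mean inhibition across triplicate runs above the hit threshold derived for the original primary screen, cut at about 33% in these data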
EBNA1 counter: blocks EBNA-1 DNA binding in ZTA counter-screen | shares compounds with ZTA DNA inh | fluorescence polarization | inhibition, % at 14.8 µM | 320 tested, under 10 active; call rule not given here
Each line names hits and unclear results; the compound was inactive in the other large screens (follow-up assays come after a bar, where shown).

CCC1CCCCN1CCCNC(=O)C1CC(=O)N(CCc2ccccc2)C1 (stereo not drawn)	none
CC1(C)CC(=O)C2=C(C1)OC(N)=C(C#N)C2c1ccccc1[N+](=O)[O-] (stereo not drawn)	ZTA DNA inh 128.9 | ZTA inh confirm inactive | EBNA1 counter inactive
CCc1ccc2nc(N(CCCN(C)C)C(=O)c3ccc(S(=O)(=O)N4CCCc5ccccc54)cc3)sc2c1	ZTA DNA inh 37.3 | ZTA inh confirm inactive | EBNA1 counter inactive
CCN(CC)CCOC(=O)c1ccc(N/C=C(/C#N)c2nc(-c3ccc(OC)c(OC)c3)cs2)cc1	ZTA DNA inh 73.7 | ZTA inh confirm 50.8 | EBNA1 counter inactive
CN(C)c1ccc(N/C=C/C(=O)c2ccc(F)cc2)cc1	ZTA DNA inh 78.3 | ZTA inh confirm inactive | EBNA1 counter inactive
O=C(CCN1C(=O)C2CC=C(Cl)CC2C1=O)NCc1ccco1 (stereo not drawn)	none
CCC(=O)Nc1nc2ccc3sc(C)nc3c2s1	ZTA DNA inh 34.7 | ZTA inh confirm inactive | EBNA1 counter inactive
COc1cccc(NC(=S)N2CCc3cc(OC)c(OC)cc3C2)c1	ZTA DNA inh 47.9 | ZTA inh confirm inactive | EBNA1 counter inactive
O=C(CN1CCN(C(=O)c2cncn2-c2ccccc2)CC1)Nc1ccccc1Cl	none (no result: NS3 helicase inh, HCV core dimer, EBNA-1 inhibitor)
O=C(NCCCN1CCOCC1)c1ccc(/C=C2\Oc3ccccc3N(Cc3ccccc3F)C2=O)cc1	ZTA DNA inh 48.0 | ZTA inh confirm inactive | EBNA1 counter inactive
O=c1[nH]c(-c2ccc(Cl)cc2)nc(=S)[nH]1	ZTA DNA inh 45.7 | ZTA inh confirm inactive | EBNA1 counter inactive
COc1ccc(S(=O)(=O)N2CCc3ccccc32)cc1[N+](=O)[O-]	none
CN(C)S(=O)(=O)N1CCc2ccc(NC(=O)c3ccc(C(F)(F)F)cc3)cc2C1	none
Nc1ccc2c(c1)C(=O)C(=O)c1ccccc1-2	ZTA DNA inh 58.0 | ZTA inh confirm 64.7 | EBNA1 counter inactive
Cc1ccc(C)c(OCCn2cc(/C=C(\C#N)C(=O)NCc3cccs3)c3ccccc32)c1	none
Cc1ccc2nc(C)c3c(c2c1)COC3	none
COc1ccc(N(C)S(=O)(=O)c2ccc3c(c2)CCN3C(=O)C2CC2)c(OC)c1	none
COc1ccc(C(=O)NC2CC2)cc1OC1CCN(C(C)CSC)CC1 (stereo not drawn)	none
Cc1ccc(NC(=O)CCNC(=O)c2ccco2)cc1	none
COCC1CCCCN1C(=O)c1ccc2nc(Cc3ccc(OC)c(OC)c3)oc2c1 (stereo not drawn)	ZTA DNA inh 34.7 | ZTA inh confirm inactive | EBNA1 counter inactive
CCOC(=O)c1cc2c(C)n(-c3ccc(N(C)C)cc3)c(C)c2cc(C(=O)OCC)c1=O	ZTA DNA inh 159.7 | ZTA inh confirm inactive | EBNA1 counter inactive
COc1ccc(C(=O)N(C)CCCC2CCCC2)cc1OC1CCN(C(C)C)CC1	ZTA DNA inh 34.2 | ZTA inh confirm inactive | EBNA1 counter inactive
O=C(CCC(=O)NNC(=O)Cc1ccccc1)NCc1ccccc1	none
NC1=NC[C@H](c2ccccc2)N1CCCCC1CCCCC1	ZTA DNA inh 33.0 (no result: NS3 helicase inh) | ZTA inh confirm inactive | EBNA1 counter inactive
CC(/C=C1\SC(=S)N(CC(=O)O)C1=O)=C\c1ccccc1	none
Nc1nc(N)c2cc(Sc3ccc4ccccc4c3)ccc2n1	ZTA DNA inh 33.8 | ZTA inh confirm inactive | EBNA1 counter inactive
O=C(c1ccc(Cl)cc1)C1CCN(CC(=O)N2CCCCC2)CC1	none
CN(C)c1ccc(N/C=C/C(=O)c2ccco2)cc1	ZTA DNA inh 91.1 | ZTA inh confirm inactive | EBNA1 counter inactive
Cc1cccc(NC(=O)COc2ccc(/C=C\c3[nH]c(=O)[nH]c(=O)c3[N+](=O)[O-])cc2)c1	ZTA DNA inh 44.3 | ZTA inh confirm 41.7 | EBNA1 counter inactive
C[C@@]12C(=O)Nc3cc(F)ccc3C(=O)N1[C@H]1c3ccccc3OC[C@@H]1[C@@H]2c1ccccc1	none (no result: NS3 helicase inh)
COc1cccc(NS(=O)(=O)c2ccc3c(c2)CCCN3C(C)=O)c1	none
O=C(O)CC(NC(=O)CCc1ccccc1)c1ccc(Cl)cc1 (stereo not drawn)	ZTA DNA inh 61.7 | ZTA inh confirm inactive | EBNA1 counter inactive
COc1cc(NC(=O)c2csc(N)n2)cc(C(=O)Nc2cccc(C(F)(F)F)c2)c1	ZTA DNA inh 41.2 (no result: NS3 helicase inh) | ZTA inh confirm inactive | EBNA1 counter inactive
O=C(Nn1c(C2CCC2)nc2ccccc2c1=O)c1cccs1	ZTA DNA inh 33.6 | ZTA inh confirm inactive | EBNA1 counter inactive
Cc1ccccc1NC(=O)CSc1nc2scc(C)c2c(=O)[nH]1	none
CCOC(=O)c1ccc(N/C=C\C(=O)c2cccc(OC)c2)cc1	none
O=C(CSc1ncnc2scc(-c3ccccc3)c12)N1CCN(Cc2ccc3c(c2)OCO3)CC1	ZTA DNA inh 58.8 | ZTA inh confirm 159.6 | EBNA1 counter 71.9
CCC(=O)c1c(CC)c2n3c1CC[C@H]3CCC2	none (no result: NS3 helicase inh)
S=C1NC[C@H](c2ccccc2)N1CCCCC1CCCCC1	none (no result: NS3 helicase inh)
CCN(CC)CCOC(=O)c1ccc(N/C=C(/C#N)c2nc(-c3cccc(OC)c3)cs2)cc1	ZTA DNA inh 39.7 | ZTA inh confirm inactive | EBNA1 counter inactive
COc1cccc2c1C(=O)c1c(O)c3c(c(O)c1C2=O)C[C@](O)(C(C)=O)C[C@H]3O[C@@H]1C[C@@H](N)[C@@H](O)[C@@H](C)O1	ZTA DNA inh 43.6 (no result: NS3 helicase inh) | ZTA inh confirm 74.6 | EBNA1 counter inactive
Cc1cc(/C=C2\SC(=S)NC2=O)c(C)n1C	none
CCOc1ccc(C(=O)NCCN(C)C)cc1	none
Cc1ccc(C(=O)Nc2ccc(C(=O)N/N=C/c3ccncc3)cc2)cc1	ZTA DNA inh 47.2 | ZTA inh confirm 45.1 | EBNA1 counter inactive
C[C@H]1CCC(=O)N([C@H](COc2ccccc2)Cc2ccccc2)CC1	ZTA DNA inh 40.0 | ZTA inh confirm inactive | EBNA1 counter inactive
Cc1cccc(NC(=O)CCNC(=O)c2ccco2)c1	ZTA DNA inh 44.4 | ZTA inh confirm inactive | EBNA1 counter inactive
Cc1cc(C)cc(N2CC(O)=C(c3nc4ccccc4c(=O)[nH]3)C2=N)c1	none
O=C(NCCOc1ccccc1)C(=O)c1c[nH]c2ccccc12	none
CC(C)N=c1scc(-c2ccco2)n1/N=C/c1ccc(O)c(O)c1	none
Cc1[nH]c2ccccc2c1C(=O)COc1ccccc1	none
C#CCOCCOCCOCCNc1nc(N2CCN(C(=O)CCCCCCCCCCNC(=O)Cn3cc(C[C@@H](C)O)nn3)CC2)nc(N2CCN(C(=O)CCCCCCCCCCNC(=O)[C@@H]([C@H](C)CC)n3cc(CCCCCN)nn3)CC2)n1	none (no result: NS3 helicase inh)
Cc1ccc(-c2nn(-c3ccccc3)cc2C(=O)O)o1	ZTA DNA inh 36.7 | ZTA inh confirm inactive | EBNA1 counter inactive
COc1cccc(C(C)NC(=O)C2CCCC2)c1 (stereo not drawn)	none
COc1ccc(-c2cc(-c3ccc(C)cc3)nc(SCc3nnc(-c4ccccc4)o3)c2C#N)cc1OC	none
Cc1cc(C)cc(OCC(=O)Nc2nc(-c3cccnc3)cs2)c1	none
Cc1cc2nc3n(c2cc1C)CC1CC(C(=O)NCc2cccc(C(F)(F)F)c2)N(C)C31 (stereo not drawn)	none (no result: NS3 helicase inh)
CCC1=Nc2cc(C(=O)NCc3ccco3)ccc2Sc2ccccc21	none
COc1ccc(N2C(=O)NC(NS(=O)(=O)c3ccc(NC(C)=O)cc3)(C(F)(F)F)C2=O)cc1 (stereo not drawn)	none
